# Assay outcomes deposited in PubChem by several laboratories.
# Shown are actives, neighbours in structure and some others; about 1.3% of the full set was active somewhere.
# Calb biofilm kill: mixtures killing C. albicans biofilm; C. albicans biofilm persisters + clotrimazole, fluorescence viability; primary screen in compound mixtures of four per well; inhibition, % at 7.6 µM; actives 0.02% (n = 120,000);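 active = inhibition above 30.3% in the primary screen of four-compound pools, then above 30% when the compound was retested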;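 note: compounds exposed to preformed 24 h biofilms for 48 h; 0% = untreated biofilm control and 100% = clotrimazole plus chlorhexidine kill blank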
#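 Probe or stimulus – Clotrimazole 50 µg/mL co-treatment · System – C. albicans biofilms · Schedule – 24 h biofilm formation, then 48 h compound exposure, 37 °C · Evaluation – percent inhibition of biofilm viability · Technique – 2-h Alamar Blue fluorescence, 535/590 nm excitation/emission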
# S1P3 antagonist: blocks the human S1P3 receptor; Q99500; CHO S1P3 NFAT-BLA reporter, FRET fluorescence, antagonist mode; inhibition, % at 4.98 µM; actives 0.27% (n = 170,000); AID 485;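 active = inhibition above the plate cutoff, the mean inhibition of test wells on that plate plus 3 SD, cut at about 28% in these data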;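 note: cells challenged with S1P at its EC80 of 0.8 µM; blue over green emission ratio from cleaved BLA substrate after 4 h stimulation; 0% = S1P-stimulated wells and 100% = unstimulated DMSO-only wells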
# Target sequence (Q99500 whole entry, looked up): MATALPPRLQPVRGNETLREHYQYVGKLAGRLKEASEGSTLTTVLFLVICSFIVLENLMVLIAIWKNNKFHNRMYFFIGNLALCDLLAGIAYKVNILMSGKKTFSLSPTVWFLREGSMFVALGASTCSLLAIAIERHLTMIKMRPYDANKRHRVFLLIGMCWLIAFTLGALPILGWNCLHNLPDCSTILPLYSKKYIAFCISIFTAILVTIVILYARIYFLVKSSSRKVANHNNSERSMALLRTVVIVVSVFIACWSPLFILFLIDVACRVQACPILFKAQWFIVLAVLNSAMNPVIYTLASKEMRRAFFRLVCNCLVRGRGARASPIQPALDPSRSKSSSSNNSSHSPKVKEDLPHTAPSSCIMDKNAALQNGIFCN
# TbHK1 inh: blocks Trypanosoma brucei hexokinase 1 activity; recombinant TbHK1, G6PDH-coupled NADH A340; inhibition, % at 10 µM; actives 0.11% (n = 220,000);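 active = inhibition of 50% or more in the single-dose primary screen; inactive = inhibition below 50%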
# Dynein cargo inh: blocks dynein driven cargo transport along microtubules; 3617.4 mouse cells, GR-EGFP nuclear translocation imaging; test concentration mostly 20 µM; stimulated with dexamethasone, 1 µM; hits give low values; z-score, hits read low; actives 0.47% (n = 220,000); AID 1381;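 active = plate z-score of nuclear minus cytoplasmic receptor signal below a set negative limit, without overly bright fluorescence or cell loss, cut at about -3.5 in these data, passing the limit was not always enough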;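 note: z-score of nuclear minus cytoplasmic ring GR-EGFP intensity difference per well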
#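 medium = tetracycline-free induction medium containing charcoal-stripped FBS | probe or stimulus = dexamethasone, 1.0 µM final | timing = 48 h induction, then 1 h compound, then 30 min agonist, 37 °C | detection = automated 10x imaging of fixed Hoechst-stained cells | read-out basis = nuclear versus cytoplasmic GR-EGFP signal, averaged per well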
# S1P4 antag: antagonists of human S1P4 receptor; S1P4-expressing cells, antagonist mode, reporter read-out; O95977; actives 0.26% (n = 220,000); AID 1510; inhibition, % at 4.98 µM; in the data active = inhibition above about 29%;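 note: 0% = wells stimulated with agonist and 100% = vehicle wells without agonist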
# S1P4 ag: agonists of human S1P4 receptor; actives 0.35% (n = 220,000); S1P4-expressing cell line, agonist reporter assay; activation, % at 4.98 µM; O95977; in the data active = activation above about 11%;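 note: 0% = DMSO vehicle and 100% = reference agonist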
# Dynein confirm: dynein cargo transport inhibition, confirmation | 3617.4 GR-EGFP nuclear translocation imaging, dexamethasone-induced | shares compounds with Dynein cargo inh | actives 69% (n = 1,000) | calls only at 20 µM;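 active = inhibition of receptor movement into the nucleus at or above a set limit in both runs, with normal cell brightness and cell count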;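 note: dexamethasone at 1 µM final in well for 30 min; nuclear minus cytoplasmic GR-EGFP mean intensity difference in channel 2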
# G6PDH counter: Leuconostoc glucose-6-phosphate dehydrogenase inhibition, counter-screen | shares compounds with TbHK1 inh | purified G6PDH, NADH absorbance, 1 h | inhibition, % at 10 µM | actives 7% (n = 210);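 active = at least 50% inhibition in the glucose-6-phosphate dehydrogenase coupled counterscreen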
# TbHK1 confirm: confirmation of Trypanosoma brucei hexokinase 1 inhibitors. inhibition, % at 10 µM. AID 2560. recombinant TbHK1, G6PDH-coupled NADH A340 absorbance. shares compounds with TbHK1 inh. actives 10% (n = 210);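 active = inhibition of at least 50% in both of the two screening runs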;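 note: 0% and 100% set by the maximum and minimum signal control wells on each plate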
# S1P4 agonist cf: confirmation of human S1P4 receptor agonists. shares compounds with S1P4 ag. S1P4 agonist cell-based reporter assay. activation, % at 4.98 µM. actives 7% (n = 740); in the data active = activation above about 12%;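 note: 0% = vehicle and 100% = full reference agonist response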
# S1P1 ag: counter-screen for S1P4 agonists: agonists of human S1P1; S1P1 agonist cell-based assay, activation; activation, % at 4.98 µM; AID 1563; actives 4% (n = 740); shares compounds with S1P4 ag; in the data active = activation above about 21%;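 note: 0% = vehicle wells and 100% = reference agonist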
# Target sequence (P21453 whole entry, looked up): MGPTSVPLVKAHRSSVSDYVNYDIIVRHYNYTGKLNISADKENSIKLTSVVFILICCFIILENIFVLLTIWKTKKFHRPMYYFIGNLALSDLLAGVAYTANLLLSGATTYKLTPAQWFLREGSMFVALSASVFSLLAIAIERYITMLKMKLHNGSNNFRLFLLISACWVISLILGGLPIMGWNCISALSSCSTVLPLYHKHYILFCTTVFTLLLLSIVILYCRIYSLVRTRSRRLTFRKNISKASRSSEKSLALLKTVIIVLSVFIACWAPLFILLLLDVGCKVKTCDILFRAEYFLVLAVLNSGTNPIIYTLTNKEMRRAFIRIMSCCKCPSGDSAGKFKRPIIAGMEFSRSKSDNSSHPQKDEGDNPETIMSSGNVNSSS
# S1P4 antag conf: human S1P4 antagonism, confirmation. inhibition, % at 4.98 µM. actives 71% (n = 520). shares compounds with S1P4 antag. S1P4-expressing cell line, antagonist mode, reporter read-out; in the data active = inhibition above about 30%
# S1P1 antagonist: counter-screen for S1P4 antagonists: antagonists of human S1P1; shares compounds with S1P4 antag; cell-based S1P1 antagonist counterscreen, inhibition; inhibition, % at 4.98 µM; actives 37% (n = 520); in the data active = inhibition above about 40%;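 note: receptor stimulated with S1P near its EC80; 0% = agonist stimulated wells and 100% = vehicle only wells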
# Numbers without * were called inactive; / = not tested or not shown; + = active, no number.
SMILES,Calb biofilm kill,S1P3 antagonist,TbHK1 inh,Dynein cargo inh,S1P4 antag,S1P4 ag,Dynein confirm,others
CCOc1ccc(N2C(=O)NC(=O)/C(=C\c3cc(OC)c(OC)cc3[N+](=O)[O-])C2=O)cc1,15,1,30,-0.28,-2,0,/,
NP(=O)(Oc1ccccc1Cl)Oc1ccccc1Cl,12,-27,3,-0.72,-25,1,/,
Cc1cccc(-n2c(O)c(C=Nc3ccc(Br)cn3)c(=O)[nH]c2=O)c1,15,-3,-18,-0.64,-1,1,/,
CC1(C)CC2(CCO1)NCCN1C(=O)CSC12 (centres undefined),/,-72,8,-0.3,-8,0,/,
CCCCn1c(NC(=O)c2ccco2)c(C(=O)OCC)c2nc3ccccc3nc21,/,-15,-14,2.2,31*,-1,/,S1P4 antag conf=16;S1P1 antagonist=5
O=C(c1ccncc1)C12CN3CN(CN(C3)C1)C2,/,-3,-4,-0.018,-7,0,/,
CC[C@@]1(O)C(=O)OCc2c1cc1n(c2=O)Cc2cc3c(NC(=O)CN)cccc3nc2-1,5,-2,-38,0.97,-5,0,/,
CCOC(=O)c1c(-n2c(C)cc(C=C3C(=O)NC(=S)NC3=O)c2C)sc2c1CCCC2,/,/,5,-4.6*,-9,4,+,
O=C(CCN1C(=O)COc2ccccc21)N1CCC2(CC1)OCCO2,/,3,2,-0.62,6,-1,/,
O=C1NC(=O)N(Cc2ccccc2)C(=O)/C1=C/C=C/c1ccco1,13,9,-8,-6*,4,-3,+,
COc1ccc(CN2C(=O)NC(=O)/C(=C/c3ccc([N+](=O)[O-])s3)C2=O)cc1,15,-9,-15,-4.3*,0,-1,+,
CC(C)c1ccc(N2C(=O)NC(=O)/C(=C\C=C\c3ccco3)C2=O)cc1,20,5,0,-3.9*,14,1,+,
O=c1[nH]c(=O)n(CCC2=CCCCC2)c(O)c1C=NCc1cccnc1,/,14,56*,1.6,-6,1,/,G6PDH counter=-9;TbHK1 confirm=-6
Cc1cccc(-n2c(O)c(C)c(=O)[nH]c2=S)c1,15,-8,-4,-0.24,-6,56*,/,S1P4 agonist cf=-2;S1P1 ag=1
CCOC(=O)c1sc(/N=C/c2c(O)n(-c3ccccc3)c(=O)[nH]c2=O)c(C#N)c1C,/,/,-16,1,12,13*,/,S1P4 agonist cf=-2;S1P1 ag=-2
O=C(Cc1cc(=O)[nH]c(=O)[nH]1)N1CCN(CCO)CC1,13,-4,1,-1.1,6,0,/,
C/C1=C\[C@@H](C)C/C=C/[C@H]2[C@@H]3O[C@]3(C)[C@@H](C)[C@H]3[C@H](Cc4c[nH]c5ccccc45)NC(=O)[C@]32C(=O)/C=C/C(=O)[C@@H]1O,19,22,-6,-3.2,33*,-1,/,S1P4 antag conf=59*;S1P1 antagonist=25
COc1ccccc1N1C(=O)NC(=O)/C(=C/c2ccc([N+](=O)[O-])s2)C1=O,30,1,-21,-5.8*,-3,0,+,
CCC1(OC(=O)CN)C(=O)OCc2c1cc1n(c2=O)Cc2cc3ccccc3nc2-1 (centres undefined),24,15,-40,-0.88,92*,3,/,S1P4 antag conf=64*;S1P1 antagonist=24
COc1cc(/C=C/[N+](=O)[O-])ccc1O,15,8,-14,-5.7*,1,1,+,
COc1cccc(N2C(=O)NC(=O)/C(=C/c3ccc([N+](=O)[O-])s3)C2=O)c1,27,-6,-9,-5.6*,23,-1,+,
COc1ccc(CN2C(=O)NC(=O)/C(=C\c3ccco3)C2=O)cc1,14,-16,4,-0.56,-12,2,/,
CC1=CC2/C=C(\C)CCC(O)C(O)/C=C/C(=O)C23C(=O)NC(CC(C)C)C3C1C (centres undefined),19,7,-3,0.086,64*,-1,/,S1P4 antag conf=114*;S1P1 antagonist=23
Cc1ccccc1NC1=NCC(C)S1 (centres undefined),/,7,-4,-0.17,-15,0,/,
NC1=NC(c2cccnc2)n2c(nc3ccccc32)N1 (centres undefined),24,-10,-12,2.6,6,0,/,
SMILES,Calb biofilm kill,S1P3 antagonist,TbHK1 inh,Dynein cargo inh,S1P4 antag,S1P4 ag,Dynein confirm,others
Nc1cccc(N=Cc2c(O)n(Cc3ccc(F)cc3)c(=O)[nH]c2=O)c1,/,-1,-13,-0.62,-25,0,/,
COc1ccc(N2C(=O)NC(=O)/C(=C/c3ccc([N+](=O)[O-])s3)C2=O)cc1,30,-2,-16,-5.3*,0,0,+,
Cc1ccc(NC(=O)CSc2nnc([C@@H](N)Cc3c[nH]c4ccccc34)o2)c(C)c1,/,-1,-3,-0.57,-15,-1,/,
COc1ccc(N2C(=O)NC(=O)/C(=C\c3ccc([N+](=O)[O-])s3)C2=O)cc1,13,-23,-7,-7.1*,1,0,+,
COc1ccc(CN2C(=O)NC(=O)/C(=C\c3cc(OC)c(OC)c(OC)c3)C2=O)cc1,23,-4,-4,-0.11,-3,2,/,
COc1cc(/C=C(/C)[N+](=O)[O-])ccc1OCc1ccccc1Cl,23,-23,0,-2,54*,-1,/,S1P4 antag conf=120*;S1P1 antagonist=148*
CCN1C(=O)C(=C/C=C/c2ccco2)C(=O)N(CC)C1=S,9,-17,-1,-4.5*,-3,0,+,
CN1C(=O)N(C)C(=O)C2(Cc3c(nc4ccccn4c3=O)N3CCc4ccccc4C32)C1=O (centres undefined),/,-14,-1,1.1,-8,-2,/,
CCOC(=O)c1c(-n2c(C)cc(/C=C3/C(=O)NC(=O)N(CC)C3=O)c2C)sc2c1CCCC2,/,/,-8,-0.69,-10,4,/,
O=P(O)(O)COc1ccccc1O,/,-34,73*,-0.33,-21,2,/,G6PDH counter=-8;TbHK1 confirm=-1
Cc1ccc(C(C)C)c(OCC#CCN2CCCC2)c1,15,8,3,-0.36,-21,0,/,
COc1cc(/C=C2/C(=O)NC(=O)N(c3ccccc3)C2=O)ccc1O,8,-1,-29,-0.27,-22,2,/,
Cc1cccc(NC(N)=S)c1,/,/,5,-0.36,12,0,/,
